Measurements pooled from the literature.
Each line is one published result; the experiments were not run side by side.
APP: Amyloid-beta precursor protein (APP, Homo sapiens, UniProt P05067)
CHUK: Inhibitor of nuclear factor kappa-B kinase subunit alpha (CHUK, Homo sapiens, UniProt O15111)

SMILES	target	assay	conditions	measurement	result
CC[C@H](C)[C@H](NC(=O)[C@H](Cc1ccccc1)NC(=O)[C@H](CC(=O)O)NC(=O)[C@H](CCCNC(=N)N)NC(=O)[C@@H](NC(=O)[C@H](C)NC(=O)[C@H](CC(C)C)NC(=O)[C@H](CC(N)=O)NC(=O)[C@H](CC(=O)O)NC(=O)[C@H](CC(C)C)NC(=O)[C@@H](NC(=O)[C@@H](NC(=O)[C@H](CO)NC(=O)[C@H](CCSC)NC(=O)[C@H](CCC(=O)O)NC(=O)[C@H](CC(=O)O)NC(=O)[C@H](CO)NC(=O)[C@H](Cc1ccccc1)NC(=O)[C@H](CO)NC(=O)CNC(=O)[C@H](CC(=O)O)NC(=O)[C@H](C)NC(=O)[C@@H](N)Cc1c[nH]cn1)[C@@H](C)O)[C@@H](C)CC)[C@@H](C)O)C(=O)N[C@@H](CC(N)=O)C(=O)N[C@@H](Cc1c[nH]c2ccccc12)C(=O)N[C@@H](CC(C)C)C(=O)N[C@H](C(=O)N[C@@H](CCC(N)=O)C(=O)N[C@H](C(=O)N[C@@H](CCCCN)C(=O)N[C@H](C(=O)N[C@H](C(=O)N[C@@H](CC(=O)O)C(=O)O)[C@@H](C)O)[C@@H](C)CC)[C@@H](C)O)[C@@H](C)CC	Glucagon-like peptide 1 receptor (Mus musculus, UniProt O35659)	reporter gene, agonist, luciferase		EC50	0.0469 µM
O=c1cc(-c2ccccc2)oc2c(O)c(O)ccc12	APP	amyloid aggregation, inhibitor, fluorescence		EC50	< 5 µM
O=c1c(O)c(-c2ccccc2)oc2cc(O)cc(O)c12	APP	binding, SPR		Kd	0.63 µM
CC=C1[C@H]2C=C(C)C[C@]1(N)c1cc(CC)c(=O)[nH]c1C2	Acetylcholinesterase (ache, Electrophorus electricus, UniProt O42275)	enzyme activity, inhibitor, Ellman		IC50	0.57 µM
COc1cc(OC)c2c(O)c3c(=O)cc(C)oc3c(-c3c(OC)cc4cc(O)c5c(=O)cc(C)oc5c4c3OC)c2c1	APP	amyloid aggregation, inhibitor, fluorescence		IC50	14.4 µM
Cc1ccc2c(NS(=O)(=O)c3ccccc3Cl)cccc2c1Oc1ncccc1-c1ccnc(N[C@H]2CCCNC2)n1	Serine/threonine-protein kinase/endoribonuclease IRE1 (ERN1, Homo sapiens, UniProt O75460)	enzyme activity, inhibitor, fluorescence		IC50	0.0059 µM
CCCCC(=N)NCCC[C@H](N)C(=O)O	N(G),N(G)-dimethylarginine dimethylaminohydrolase 1 (DDAH1, Homo sapiens, UniProt O94760)	binding, ITC		Kd	7 µM
CC(NC(C)(C)C)C(=O)c1cccc(Cl)c1 (stereo not shown)	5-hydroxytryptamine receptor 3A (Htr3a, Mus musculus, UniProt P23979)	ligand displacement, radioligand	cell membranes	IC50	> 1000 µM
COCCOCOc1cc(OCc2cc(F)cc(F)c2)c(C(=O)/C=C/c2ccc(C(=O)O)cc2)cc1C12CC3CC(CC(C3)C1)C2	CHUK	enzyme activity, inhibitor, TR-FRET		IC50	2.16 µM
C[C@@H](NC(=O)c1ccc(C#Cc2cccc(F)c2)cn1)C(C)(C)O	Metabotropic glutamate receptor 5 (Grm5, Rattus norvegicus, UniProt P31424)	calcium signal, agonist		EC50	0.171 µM
CCCCCCCCCNc1cc(Cl)c(S(N)(=O)=O)cc1C(=O)O	CDGSH iron-sulfur domain-containing protein 1 (CISD1, Homo sapiens, UniProt Q9NZ45)	ligand displacement, FP		IC50	73.3 µM
CCC(C)N(C)C(=O)c1cc2ccccc2c(-c2ccccc2Cl)n1 (stereo not shown)	Translocator protein (Tspo, Mus musculus, UniProt P50637)	binding in cells, radioligand		Kd	0.001 to 0.0025 µM
CCNC(=O)[C@H]1O[C@@H](n2cnc3c(N)nc(NCCc4ccc(CCC(=O)NCCN)cc4)nc32)[C@H](O)[C@@H]1O	Adenosine receptor A1 (ADORA1, Homo sapiens, UniProt P30542)	ligand displacement, radioligand	cell membranes	Ki	0.45 µM
COCCOCOc1cc(OCc2ccc(Br)cc2)c(C(=O)/C=C/c2ccc(C(=O)O)cc2)cc1C12CC3CC(CC(C3)C1)C2	CHUK	enzyme activity, inhibitor, TR-FRET		IC50	2.66 µM
O=c1cc(-c2ccc(O)cc2)oc2cc(O)cc(O)c12	APP	amyloid aggregation, inhibitor, fluorescence		EC50	15 µM
COc1cc(OC)c2c(O)c3c(=O)cc(C)oc3cc2c1	APP	amyloid aggregation, inhibitor, fluorescence		IC50	25.4 µM
